Screening results (PubChem)
Sampled rows, rich in hits. Any-hit rate of the full collection: about 2.3%.
TRPC6 activator: mouse TRPC6 channel activation | Q61143 | HEK293-TRPC6 membrane potential dye fluorescence; active compounds read high | B-score at 10 µM | 0.13% of 310,000 active | AID 2550;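 active means B-score of the integrated fluorescence ratio above library mean plus 3 SD, and starting fluorescence ratio within library mean plus 5 SD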;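 further: higher score means more depolarization so channel activation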
Target sequence (Q61143 whole entry, looked up): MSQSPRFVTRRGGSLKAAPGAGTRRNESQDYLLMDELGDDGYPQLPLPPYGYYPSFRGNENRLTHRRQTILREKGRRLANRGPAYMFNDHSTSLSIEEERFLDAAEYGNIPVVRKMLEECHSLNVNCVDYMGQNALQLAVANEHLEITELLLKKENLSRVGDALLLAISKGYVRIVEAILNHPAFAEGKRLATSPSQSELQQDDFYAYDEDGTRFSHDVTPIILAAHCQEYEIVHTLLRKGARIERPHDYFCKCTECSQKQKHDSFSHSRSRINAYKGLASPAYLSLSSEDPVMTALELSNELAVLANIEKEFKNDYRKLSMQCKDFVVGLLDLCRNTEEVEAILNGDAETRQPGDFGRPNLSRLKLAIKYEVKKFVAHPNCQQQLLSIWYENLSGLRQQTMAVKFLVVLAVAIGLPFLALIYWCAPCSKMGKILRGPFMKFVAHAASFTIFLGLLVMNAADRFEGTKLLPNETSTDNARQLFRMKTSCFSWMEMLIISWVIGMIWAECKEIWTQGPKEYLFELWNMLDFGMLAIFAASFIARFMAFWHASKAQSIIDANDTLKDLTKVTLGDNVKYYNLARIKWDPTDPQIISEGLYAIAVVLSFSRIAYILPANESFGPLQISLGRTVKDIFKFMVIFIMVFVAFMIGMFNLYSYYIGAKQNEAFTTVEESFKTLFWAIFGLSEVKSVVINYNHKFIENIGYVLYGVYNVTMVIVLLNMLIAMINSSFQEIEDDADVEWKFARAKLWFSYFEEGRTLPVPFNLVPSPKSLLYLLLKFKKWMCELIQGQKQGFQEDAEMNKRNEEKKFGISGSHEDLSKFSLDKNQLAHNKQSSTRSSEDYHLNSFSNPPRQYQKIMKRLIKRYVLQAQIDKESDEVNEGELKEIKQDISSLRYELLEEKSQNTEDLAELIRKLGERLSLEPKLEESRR
TRPC4 inh: blocks the mouse TRPC4 cation channel | Q9QUQ5 | HEK293 TRPC4beta/mu-opioid, DAMGO-evoked Fluo4 calcium flux; active compounds read low | B-score at 10 µM | 0.39% of 300,000 active | AID 2247;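 active means B-score over 3 SD under the library average, no early fluorescence shift, positive overall ratio signal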
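Material: HEK293 cells with stable TRPC4beta plus mu-opioid receptor expression; probe or stimulus: DAMGO in two steps, submaximal then maximal; technique: Fluo4 calcium fluorescence by kinetic imaging, 5 s 1 Hz baseline; measure: integrated fluorescence ratio relative to baseline, converted to per-well B score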
TRPC4 potent: allosteric potentiators of mouse TRPC4 channel. Q9QUQ5. 0.42% of 310,000 active. B-score at 10 µM. HEK293 TRPC4beta/mu-opioid, DAMGO EC20, Fluo-4 Ca2+ flux; active compounds read high;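 active means B-score of calcium response area above 5 SD of library B-scores, with initial fluorescence ratio within 5 SD of library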;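 further: B-score of integrated fluorescence ratio over time as area under calcium response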
TRPC4 act: opens the mouse TRPC4 cation channel. HEK293 TRPC4beta/mu-opioid, Fluo4 calcium fluorescence; active compounds read high. AID 2237. B-score at 10 µM. 0.49% of 310,000 active. Q9QUQ5;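 active means B-score above 5 SD of library B-scores, and initial fluorescence ratio not above library mean plus 5 SD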;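 further: positive B-score marks a calcium rise read as TRPC4 activation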
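Incubation: 45 min room-temperature Fluo4 loading, 110 s read / System: HEK293 cells stably co-expressing mouse TRPC4beta and mu-opioid receptor / Signal: Fluo4 fluorescence, kinetic / Control set: buffer (low) and maximal DAMGO (high) / Measure: integrated baseline-normalised fluorescence ratio, converted to per-well B score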
TRPC6 inh: mouse TRPC6 channel inhibition | 1.1% of 310,000 active | AID 2553 | HEK293-TRPC6, membrane potential dye, ACh-evoked depolarization; active compounds read low | B-score at 10 µM;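 active means B-score under library mean minus 3 SD, initial fluorescence not abnormally high, positive integrated signal ratio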;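 further: B-score derived from integrated fluorescence ratio over the kinetic read; more negative B-score means stronger inhibition of depolarization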
TRPC4 spec 2: second selectivity test of TRPC6 inhibitors: effect on mouse TRPC4 | shares compounds with TRPC6 inh | HEK293 TRPC4/MOR, membrane potential dye fluorescence; channel activated by saturating DAMGO dose | inhibition, % at 10 µM | 42% of 920 active;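 active means compounds whose fluorescence signal differed from control wells by over 3 SD, either direction, in both duplicate plates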
TRPC4 spec: selectivity of TRPC6 inhibitors: effect on mouse TRPC4. activity change, negative = inhibition, % at 10 µM. HEK293 TRPC4/mu-opioid, membrane potential fluorescence. AID 2777. 61% of 920 active. shares compounds with TRPC6 inh;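 active means rise or fall in signal beyond 3 SD of buffer-only wells in both replicate plates, either sign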;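 further: integrated kinetic ratio of fluorescence range over baseline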
HEK293 MPD ctr 2-1: second check of TRPC6 inhibitor effects in parental HEK293 cells; AID 2779; shares compounds with TRPC6 inh; signal change vs control, % at 10 µM; parental HEK293 membrane potential dye fluorescence; maximal acetylcholine challenge after compound addition; 31% of 920 active;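 active means membrane potential signal moving either way by over 3 SD of the maximum-effect control, in both duplicate plates, meaning non-specific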
HEK293 MPD ctr-1: parental HEK293 nonspecific activity of TRPC6 inhibitors; shares compounds with TRPC6 inh; parental HEK293 membrane potential dye fluorescence; membrane potential signal change, % at 10 µM; 60% of 920 active;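 active means membrane potential signal shifting up or down by more than 3 SD of buffer-only wells, on both duplicate plates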
HEK293 MPD ctr-2: checks TRPC6 modulator effects in parental HEK293 cells; membrane potential dye fluorescence; shares compounds with TRPC6 inh; 51% of 2,400 active; membrane potential signal change, % at 10 µM;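 active means membrane potential signal moves up or down beyond 5 SD from buffer-only wells, on both duplicate plates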
HEK293 MPD ctr 2-2: parental HEK293 nonspecific activity of TRPC6 modulators, second screen. shares compounds with TRPC6 inh. membrane potential dye fluorescence; after compound, maximal acetylcholine stimulation. inhibition, % at 10 µM. 14% of 2,400 active. AID 488926;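 active means membrane potential signal drops by more than 5 SD from the mean control signal, in both duplicate plates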;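 further: plate controls were acetylcholine ECmax control wells for no effect and buffer only wells for full effect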
TRPC4 ctr mod: tests whether TRPC6 modulators also affect mouse TRPC4 | 69% of 2,400 active | percent change from control (negative = decrease, positive = increase), % at 10 µM | HEK293 TRPC4/mu-opioid, membrane potential fluorescence | AID 488927 | shares compounds with TRPC6 inh;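 active means membrane potential signal moved up or down beyond 5 SD of buffer control wells, in both duplicate plates, actives on both sides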;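 further: plate controls were assay buffer wells for no effect and DAMGO maximal-effect wells for full effect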
TRPC4/MOR inh 2: mouse TRPC4 off-target activity of TRPC6 modulators, second screen. inhibition, % at 10 µM. shares compounds with TRPC6 inh. 55% of 2,400 active. HEK293 TRPC4/mu-opioid, membrane potential dye fluorescence; stimulated with maximal-effect DAMGO;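 active means drop in membrane potential signal beyond 5 SD of the control wells in both duplicate plates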;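 further: TRPC4 counter screen for TRPC6 hits run under conditions tuned for TRPC6 not TRPC4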
TRPC6 inh conf: confirmation of mouse TRPC6 inhibitors | shares compounds with TRPC6 inh | HEK293-TRPC6, membrane potential dye, ACh-evoked depolarization | inhibition, % at 10 µM | 43% of 3,300 active | AID 488960;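 active means fluorescence ratio falls more than 5 SD below the full-stimulation control mean, in both duplicate runs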;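 further: integrated fluorescence ratio of peak minus minimum over baseline after agonist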
TRPC6 act conf: confirmation of mouse TRPC6 activators; shares compounds with TRPC6 inh; HEK293-TRPC6 membrane potential dye fluorescence, FDSS; activation, % at 10 µM; 11% of 2,800 active; AID 488961;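 active means ratio signal rise beyond 5 SD above unstimulated control wells' mean, seen in both duplicate runs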;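 further: plate controls were buffer EC0 wells for no effect and acetylcholine ECmax response for full effect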
* = called active by the depositor; i = inactive; . = no result shown.

SMILES | TRPC6 activator | TRPC4 inh | TRPC4 potent | TRPC4 act | TRPC6 inh | HEK293 MPD ctr-2 | HEK293 MPD ctr 2-2 | TRPC4 ctr mod | TRPC4/MOR inh 2 | TRPC6 inh conf | TRPC6 act conf | others
CCOc1ccc(N(C(C)C(=O)Nc2ccc(OC)cc2)S(C)(=O)=O)cc1 (stereo not given) | i | i | i | i | -6.4* | i | i | i | i | i | i
N#CC(c1ccc(F)cc1)c1ccc(C(=O)c2ccc(F)cc2)cc1 (stereo not given) | i | i | i | i | -7.4* | . | . | . | . | i | i | TRPC4 spec 2=i;TRPC4 spec=i;HEK293 MPD ctr 2-1=i;HEK293 MPD ctr-1=i
O=C(NCCS(=O)(=O)NCc1ccccn1)c1ccccc1 | i | i | i | i | i | . | . | . | . | . | .
CC(=O)N1CCc2c(sc(NC(=O)C3CCCCC3)c2C(N)=O)C1 | i | i | i | i | i | . | . | . | . | . | .
O=C(Cn1cc([N+](=O)[O-])cn1)Nc1cccnc1 | i | i | i | i | i | . | . | . | . | . | .
NCCSc1c(-c2ccccc2)[nH]c2ccccc12 | i | i | i | i | -5.3* | i | i | i | 57%* | 52%* | i
CC#CC(=O)N1CCC(Oc2cccc(C(=O)NCc3ccccn3)c2)CC1 | i | i | i | i | i | . | . | . | . | . | .
Nc1c(-c2cccc(Cl)c2)cnn1-c1ccccc1 | i | i | i | i | -7.1* | -124%* | i | -18%* | 76%* | 52%* | i
CC1C/C(=N/Nc2nc3ccccc3[nH]2)CC(C)(C)C1 (stereo not given) | i | i | i | i | -5.4* | i | i | i | 48%* | i | i
Cc1cc(C)c2nc(N(CCCN(C)C)C(=O)c3ccc4c(c3)OCCO4)sc2c1 | i | i | i | i | -8.2* | . | . | . | . | i | i | TRPC4 spec 2=i;TRPC4 spec=i;HEK293 MPD ctr 2-1=i;HEK293 MPD ctr-1=0.4%*
Cc1cccc(C(=O)NCC(c2ccco2)N(C)C)c1 (stereo not given) | i | i | i | i | i | . | . | . | . | . | .
O=C(NC(NC(=S)N1CCOCC1)C(Cl)(Cl)Cl)c1cccc2ccccc12 (stereo not given) | i | i | i | i | i | . | . | . | . | . | .
CCCCN(CC)CCCNC(=O)c1cc2c(=O)n(CC)c3ccccc3c2s1 | i | i | i | i | i | . | . | . | . | . | .
Cc1cccc(C(=O)Nc2cc(Cl)ccc2-n2cncn2)c1[N+](=O)[O-] | i | i | i | i | i | . | . | . | . | . | .
CCOC(=O)N1CCN(C(=O)CSc2nc3ccccc3c(=O)n2-c2ccccc2)CC1 | 17* | i | i | i | i | 118%* | i | 30%* | i | . | 172%*
COc1ccc(N/C(N)=N/c2nc(C)cc(C)n2)c(OC)c1 | i | i | i | i | -5.1* | -86%* | i | -12%* | i | i | i
N#CC1=C(N)OC2=C(CC/C2=C\c2ccccc2)C1c1ccccc1 (stereo not given) | 27* | i | 13* | i | i | 576%* | i | 21%* | i | i | 48%*
CC1=C(C(=O)OCCC(C)C)C(c2ccc3c(c2)OCO3)NC(=O)N1 (stereo not given) | i | i | i | i | i | . | . | . | . | . | .
COc1ccc(-c2nnc3sc(-c4ccccn4)nn23)cc1 | i | i | i | i | i | . | . | . | . | . | .
Cc1ccc2c(c1)NC(c1cccs1)C1=C(CC(C)(C)CC1=O)N2 (stereo not given) | i | i | i | i | i | . | . | . | . | . | .
CCn1c(SCC(=O)N2CCN(C(=O)c3ccco3)CC2)nnc1C(C)C | i | i | i | i | i | . | . | . | . | . | .
O=C(/C=C/c1ccccc1)C1=C(O)C(=O)N(CCO)C1c1ccccc1[N+](=O)[O-] (stereo not given) | 13* | i | i | i | i | 120%* | i | 16%* | i | i | 62%*
CCCN(CCC)CC(O)Cn1cc(/C=C/C(=O)c2cccs2)c2ccccc21 (stereo not given) | i | i | i | i | -11* | . | . | . | . | i | i | TRPC4 spec 2=24%*;TRPC4 spec=9.6%*;HEK293 MPD ctr 2-1=i;HEK293 MPD ctr-1=16%*
O=C(COC(=O)c1ccc(Cl)cc1[N+](=O)[O-])NC(=O)c1ccccc1 | i | i | i | i | -5.9* | i | i | i | i | i | i
O=C(COc1cc(F)ccc1[N+](=O)[O-])Nc1ccc(N2CCCCC2)cc1 | i | i | i | i | i | . | . | . | . | . | .
O=C(NCc1cccnc1)c1cccn2c(=O)c3sccc3nc12 | i | i | i | i | -7.3* | . | . | . | . | i | i | TRPC4 spec 2=i;TRPC4 spec=-26%*;HEK293 MPD ctr 2-1=i;HEK293 MPD ctr-1=-340%*
NCCOc1ccccc1-c1ccccc1 | i | i | i | i | i | . | . | . | . | . | .
CCN(CC)CCN(C(=O)C1=COCCO1)c1nc2cc(C)cc(C)c2s1 | i | i | i | i | -6.7* | . | . | . | . | i | i | TRPC4 spec 2=44%*;TRPC4 spec=i;HEK293 MPD ctr 2-1=i;HEK293 MPD ctr-1=0.6%*
